Assay results reported in the EternaBench riboswitch data.

System: MS2 coat protein
Experiment: apparent Kd, MS2 coat protein; higher = weaker binding; RNA-MaP array; FMN 200 µM where present
Summary of the method: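 Designs were transcribed by stalled E. coli RNA polymerase on Illumina sequencing-chip clusters. They were titrated with SNAP-549-labelled MS2 coat protein from 0.7 or 1.5 nM, doubling to 3 µM, without and then with constant ligand. Buffer: 100 mM Tris-HCl pH 7.5, 80 mM KCl, 4 mM MgCl2, BSA, DTT, yeast tRNA, Tween-20. Green signal was normalised to red-channel RNA signal and control-cluster median Fmax. Apparent Kd is the median of filtered per-cluster binding-curve fits.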

[1] = designed as: OFF switch for flavin mononucleotide, no ligand
[2] = ligand present: flavin mononucleotide, designed as: OFF switch for flavin mononucleotide
[3] = designed as: ON switch for flavin mononucleotide, no ligand
[4] = ligand present: flavin mononucleotide, designed as: ON switch for flavin mononucleotide

| Sequence | apparent Kd [1] | apparent Kd [2] | apparent Kd [3] | apparent Kd [4] |
| --- | --- | --- | --- | --- |
| GGUUUGCGGCAGGAUAUCCAUCCGCGGUGUGGUGGAGAAGGGCUGACAUGAGGAUCACCCAUGUGCGUCCUGGG | 33.8 nM | 71.7 nM | – | – |
| UGUUGUAUUACAGGAUAUCUAUGAUUAUUAUUUAGAGAAGGGUAUUCACAUGAGGAUCACCCAUGUAUAUACGAGGAAGUUGUG | – | – | 40.7 nM | 48.7 nM |
| GGCAUAAACGAGGAUAUCGUAUCGGAAACGAUACGAGAAGGUGUAACAUGAGGAUCACCCAUGUUCCUCAAGCC | 36.7 nM | 34.8 nM | – | – |
| GGAUCAUAUGUUAGGAUAUGCUGGACCUUGGUUCAGCAGAAGGGACAUGAGGAUCACCCAUGUCAUGUCGAUCC | 21 nM | 22.3 nM | – | – |
| GCACUUUUAUUUUAACCGUUUCGAACAUGAGGAUCACCCAUGUAGGAUAUGCUAAAAGUUGUGAUGCAGAAGGACAUUAAGUGC | 7.15 nM | 7.29 nM | – | – |
| GACCUACAUGAGGAUCACCCAUGUCAGGAUAUUUAACCGAUGUCACCCAUCGGUCCUUAGAGAAGGGAUGUGGC | 15 nM | 14.9 nM | – | – |
| UCUGCCGCCGUGAGGAUAUGCCCAAACAAACGCGGGCAGAAGGCACAUGAGGAUCACCCAUGUCCCGCGGUUUU | 19.6 nM | 36.3 nM | – | – |
| AAUCGAUGAUCAGGAUAUGUGGAGCCUCUAAGCGAAGAGGCGUACAUGAGGAUCACCCAUGUGACACAGAAGGGAUACAUGCGG | – | – | 64.2 nM | 8.2 nM |
| CAGUACUGAGGAUAUACAUGAGGAUCACCCAUGUUUUCCAGCUAGGAUACUAGCAAAUGUAGAAGGCAGUACUG | 25.1 nM | 249 nM | – | – |
| AAUUUACAGCUAGGAUAUACAUGAGGAUCACCCAUGUAAUGAUUGGAUCUUAUGAUCGUAUCAGUGUAGAAGGAGCAAAUAAGA | 13.4 nM | 28.4 nM | – | – |
| CGUACUGAAGUGAGGAUAUUGUCUCGGAUACGAAACAAGAAGGCACAUGAGGAUCACCCAUGUUGACAGUACGA | 15.8 nM | 13.1 nM | – | – |
| GUCAGCUCGUGAGGAUAUACAACACUUCUUCGGCAGUGUAUUAAGAUCACAUGAGGAUCACCCAUGUAGAAGGCACGAGCUGAU | 14.1 nM | 231 nM | – | – |
| CACAUUUUAACAGGAUAUGUAUGGUUGCUUAUUAUUGCAUAUUCAAUUAUUACAGAAGGGUUAUACAUGAGGAUCACCCAUGUG | – | – | 21 nM | 15.5 nM |
| AAAAAAAAAAGACAGGAUAUCCAAAAAAAAACAUGAGGAUCACCCAUGUAAAAAAAAAAAAAAUGGGAGAAGGGUCAAAAAAAAAA | – | – | 63.2 nM | 32.1 nM |
| AGGGUAUGAACAUGAGGAUCACCCAUGUACUAGGAAACAAAUGAGGAUAUCGAUAGCAAAGCUAUCGAGAAGGCAUGGGACCCU | – | – | 224 nM | 51.8 nM |
| AUUUAAUUUAAUAAGAUCACAUGAGGAUCACCCAUGUAUAUAUAGGAUAUCAGCUCGAAUAGAGCUGAGAAGGAUAUAUACUAU | 326 nM | 323 nM | – | – |
| UUCGGGAACUCUAUGGGCCGCUACAUGAGGAUCACCCAUGUGCAGGAUAUAGGUGUCACUACCGCCUAGAAGGGCACAGAAAGA | 41.4 nM | 58.6 nM | – | – |
| CGGUGUCAUGUAAGGAUAUCGCAUCCCAGCGGAUACGAGAAGGUACAUGAGGAUCACCCAUGUACGAUAAAAUA | 14.3 nM | 17.5 nM | – | – |
| AUUCUAAUAGCAGGAUAUCCCAGUAUCCUAAGUCAAAAGUUUUUGACAUGAGGAUCACCCAUGUGGGAGAAGGGCUCUGGAUAA | 111 nM | 65.8 nM | – | – |
| AGUCAUACAGGAUAUACAUGAGGAUCACCCAUGUUUAUCCUAAAAAAGUGAUCCUCAUGUAGAAGGGUAUGACA | 15.2 nM | 18.9 nM | – | – |
| GUGACUUAUAGAGGAUAUUGACAUGAGGAUCACCCAUGUAUUUGGUAGUGUUCAAUGAAUUCUUGCGAGAAGGCUAUAAGACAC | 221 nM | 261 nM | – | – |
| CUCAAACAUGAGGAUCACCCAUGUGUUGUCGUGGGAGGAUAUCCCGGUUCGGUGGCGUCGGGAGAAGGCCUAUGUC | – | – | 68 nM | 35 nM |
| CAGGUAGACUGAGGAUAUACACUAAACAGCUAGUCUAUCUAGCUGCUCACAUGAGGAUCACCCAUGUAGAAGGCAGUCUGCCUG | 17.2 nM | 39.3 nM | – | – |
| UGUCGGUAGUAGAAGGGUAAGACAUGAGGAUCACCCAUGUGAUUUGGGUAUACAGGAUAUGCUUAUAUAUAAGAUUAAAUUAUU | 674 nM | 470 nM | – | – |
| AAAAAGGCAGGAUAUACGAGUCAAAGAAAAGACAAAAAGGGACAUGAGGAUCACCCAUGUAGAAGGGCCAAAAA | 36.9 nM | 227 nM | – | – |
| GCGUAUUAGGUGUAGCUAGUCAUUCAAGAAGGGUGAAGAACAUGAGGAUCACCCAUGUAGUUUAUACAGGAUAUUGAUAUACGC | – | – | 528 nM | 235 nM |
| ACUGGCUUGCAGAAGGGUGACAUGAGGAUCACCCAUGUAGCGGGCCGGCGUAAAGUCAGCGCGCCACAGGAUAUGCAGGCCUCG | – | – | 74 nM | 45.2 nM |
| AAUUAUAUACAGAAGGAGUUAUUUAGAGGAUUACUAGGAUAUGUUCACAUGAGGAUCACCCAUGUCAUAUUGGGAUUUAUUAUU | 18 nM | 24 nM | – | – |

| Sequence | apparent Kd [1] | apparent Kd [2] | apparent Kd [3] | apparent Kd [4] |
| --- | --- | --- | --- | --- |
| UAUUCACAUGAGGAUCACCCAUGUAGAAGGCCGAGCCUGGCCACGGUUACACGCCGUGGAGAGCCGGAGGAUAUACAGCUGGUG | 111 nM | 30.9 nM | – | – |
| UAAAUGUGAGGAUAUUCGUUGAACUCGGAGACGAGUUUAACGGAGAAGGCACAUGAGGAUCACCCAUGUUCCUU | 20.4 nM | 211 nM | – | – |
| UGGUACGAGGGAGGAUAUGGGAAGAUACAUGAGGAUCACCCAUGUUUAAGAAUGCCGAGAGGCAACUAGAAGGCCCUAGUACCU | – | – | 583 nM | 21.9 nM |
| AGAAAUUCAGGAUAUACAUGAGGAUCACCCAUGUUUGGCAGAGGCGCCGAGAUCCCACGUAGAAGGGAAAAGAC | 37.1 nM | 79.9 nM | – | – |
| CAGUAGAUCCGAGGAUAUACAAUCCGGAAACGGUACAUGAGGAUCACCCAUGUAGAAGGCGGAUCUACAGGUACUAAAGUACCA | 5.77 nM | 7.65 nM | – | – |
| GGUGAAGCAGGAUAUGUGCCAAUAUACAUGAGGAUCACCCAUGUCAUGUAGGAACUGCGUAUAGAAGGGCUUCACC | 37.6 nM | 63.5 nM | – | – |
| GUAGAGUAAGGAUAUCAAGAAUAGGAUAGAAUGGUUAGAAUUGAGAAGGUACAUGAGGAUCACCCAUGUAAUGU | 20.9 nM | 21 nM | – | – |
| GAACGGUGAGCAGGAUAUCCACAUUGUCUCCUACAUGAGGAUCACCCAUGUGGAGAAGGGUUUAUAAGUUCGUGUAUACUCAAC | 6.35 nM | 6.9 nM | – | – |
| GACUGACAUGAGGAUCACCCAUGUAUUCGAGCAUGAGGAUAUAUGACUCGUCAUCGGCGGAUAGAAGGCAUGGUUG | – | – | 162 nM | 212 nM |
| UUUUUCUCAGGAUAUACAUGAGGAUCACCCAUGUAUAUUAGGAAUAAUACAUGGGAAUGUAGAAGGGAGCUCAU | 128 nM | 98.4 nM | – | – |
| GGUACUCAAAGAGUACCAAUACGAACAUGAGGAUCACCCAUGUAGGAUAUGCUACUCAAAGAGUAGCAGAAGGACAUGUGCAUA | 22.1 nM | 135 nM | – | – |
| AAAGCAACAUGAGGAUCACCCAUGUAGGAUAUCGCUAUUGUAAUCAUGAAACAUGAUUACAAUAGCGAGAAGGACAUAUGCUCC | 6.61 nM | 11.2 nM | – | – |
| UCCUACAUGGGAGGAUAUGGGACAUGAGGAUCACCCAUGUGAAAAUUAAAUAUGCCGAGAGGCAACUAGAAGGCCCAUGUAGGU | – | – | 35.8 nM | 19.2 nM |
| CCUCUACAUGAGGAUCACCCAUGUGAGGAUAUGCGAGGCGCGCUCGAUGAGCGCGCCGGUAGAAGGCAUGUGGU | 23.2 nM | 49.9 nM | – | – |
| GUAGCAUACCGAGGAUAUUCAGAUAAUAAAUAAACAUGAGGAUCACCCAUGUGGCGAAAGCCUAGGGAGAAGGCGGAAUGCUAC | – | – | 77 nM | 20.6 nM |
| GGCGGGCGAAACAUGAGGAUCACCCAUGUGUUAUAAUUAAUAUAGGAUAUGUUUAUACUUUUUGGGCAGAAGGAUGCGCCUGCC | – | – | 97.8 nM | 67.5 nM |
| GUAAAGUGAGGAUAUGGUAAAUUAAUUAUUAAUUAAUUAAUCCAGAAGGCACAUGAGGAUCACCCAUGUAAUUG | – | 39.1 nM | – | – |
| UGUUGUAUUACAGGAUAUCUAUUAUGUUUAUUUAGAGAAGGGUAUUCACAUGAGGAUCACCCAUGUAUAUACGAGGAAGUUGUG | – | – | 54.8 nM | 56.2 nM |
| AGGAAGUAAGGAUAUGCUGCUCGUCACUUGCGUGAUGAGUAGCAGAAGGUACAUGAGGAUCACCCAUGUAAAAA | 23.7 nM | 18.5 nM | – | – |
| GUCAUGUUAGGAUAUCAAACAUGUGACUUCGGUCACUGUCCUGAGAAGGAACAUGAGGAUCACCCAUGUUGGAC | 17.8 nM | 47.4 nM | – | – |
| UUUAUAAAUUAGAAGGCGAGAUAAAUUACAAUAGACAUGAGGAUCACCCAUGUGUACCCAUGUUUUGAGGAUAUAGUCAUAUAU | – | – | 1140 nM | 624 nM |
| UUGGACGUCGUAGGAUAUGUAGGAUCUUCCUACAUGAGGAUCACCCAUGUUGACAUGGAAGAAGGACAGAAGGACGAUGUCCAU | – | – | 6.88 nM | 4.77 nM |
| AUGGAUAUCACAGGAUAUGCUAAGGAUACCUUAGCAGAAGGGUGAUCCAUCCUAUGGCUGUACAUGAGGAUCACCCAUGUGUCA | – | – | 331 nM | 41.4 nM |
| ACAAGGCAUGUAGGAUAUCCAUUGCGUCGCGAUGGAGAAGGGCAACACACAUGAGGAUCACCCAUGUGGUCACCCAUGUCGUGU | 55.8 nM | 68.8 nM | – | – |
| UGUAUGUAGGCAGGAUAUACAUGAAUAUAUAUGAUGUAGUAUGAUGUAACAUGAGGAUCACCCAUGUAGAAGGGCCAGUGUAUA | 102 nM | 164 nM | – | – |
| CGCUCUAUAUAUAAGGCAAGAAUCAGAAGGCGUUACAUGAGGAUCACCCAUGUUUUGUAUAGUAACGAGGAUAUGAUAUGAGCG | 15.3 nM | 15.1 nM | – | – |
| GGUGGACAUGAGGAUCACCCAUGUGAGGAUAUCGGCCGGCUAGUGGCGGCUGGCUUCUCGAGAAGGCGCAUAGU | 47.2 nM | 62.9 nM | – | – |
